Screening results as filed in PubChem BioAssay.
FN deposition inh: inhibitors of fibronectin matrix deposition, primary screen, AH1F cells, Alexa488-fibronectin fluorescence, plate reader. AH1F fibroblasts, overnight. 0.086% of 350,000 active. inhibition, % at 12.6 µM;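 active = mean inhibition across replicates of 30% or more, regardless of how many single replicates reach that level; inconclusive = mean under 30% yet at least half of replicates reach 30%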
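material = AH1F fibroblast monolayer depositing Alexa488-labelled fibronectin into matrix | amount = 10000 AH1F cells/well | buffer or medium = DMEM plus 2% serum, read in PBS | incubation = 1 h cell adhesion before compound, then overnight fibronectin incubation | detection = fluorescence at 485 nm excitation, 525 nm emission | evaluation = percent inhibition as loss of matrix-bound fibronectin fluorescence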
Glyco luc inh: increase of ERlucT glycosylation luciferase signal, primary screen, N-linked glycosylation inhibitor project, D54 ERlucT cells, luminescence, set 2 | reporter increase, % at 12.5 µM | D54 ERlucT glycosylation luciferase reporter, 24 h; percent of 100 nM tunicamycin response | 0.23% of 360,000 active;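 active = mean luciferase reporter signal, scaled so untreated is 0 and the glycosylation-blocking control 100, at or above a set limit in every replicate; inconclusive = mean reaches the limit but not every replicate does; inactive = mean below the limit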;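 note: luciferase carries N-glycosylation sites so blocking glycosylation raises the light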
RAD54 inh: inhibitors of human RAD54 branch migration, primary screen, biochemical, fluorescence, single point | DNA repair and recombination protein RAD54-like (Homo sapiens), Q92698 | RAD54 Holliday junction branch migration, FAM/BHQ fluorescence | inhibition, % at 10.4 µM | 0.14% of 360,000 active | AID 602329, 2012;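 active = mean normalized replicate activity at least 40 and at least half of replicates scoring 40 or more; inconclusive = only one of the two criteria met; inactive = mean below 40 and under half of replicates reaching 40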;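 note: inhibitors cause a drop in the FAM fluorescence signal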
RAD52 anneal inh: RAD52 DNA annealing inhibitors, primary screen, biochemical, FRET, single point, set 2. DNA repair protein RAD52 homolog (Homo sapiens), P43351. recombinant RAD52 DNA annealing, FRET fluorescence. inhibition, % at 18.7 µM. 0.46% of 360,000 active;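 active = every replicate showing at least 50% inhibition; inconclusive = mean inhibition at least 50% but not in every replicate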
MLL AF4-AF9 inh: inhibitors of AF4 peptide binding to AF9, primary screen, biochemical, AlphaScreen, biotin-AF4 peptide, FLAG-AF9, single point; 0.47% of 350,000 active; inhibition, % at 10 µM; Protein AF-9 (Homo sapiens), P42568;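 active = every replicate reaching a set inhibition limit, whatever the replicate mean, cut at about 25% in these data; inconclusive = mean inhibition reaches that limit but some replicates miss it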
Target sequence (P42568 whole entry, looked up): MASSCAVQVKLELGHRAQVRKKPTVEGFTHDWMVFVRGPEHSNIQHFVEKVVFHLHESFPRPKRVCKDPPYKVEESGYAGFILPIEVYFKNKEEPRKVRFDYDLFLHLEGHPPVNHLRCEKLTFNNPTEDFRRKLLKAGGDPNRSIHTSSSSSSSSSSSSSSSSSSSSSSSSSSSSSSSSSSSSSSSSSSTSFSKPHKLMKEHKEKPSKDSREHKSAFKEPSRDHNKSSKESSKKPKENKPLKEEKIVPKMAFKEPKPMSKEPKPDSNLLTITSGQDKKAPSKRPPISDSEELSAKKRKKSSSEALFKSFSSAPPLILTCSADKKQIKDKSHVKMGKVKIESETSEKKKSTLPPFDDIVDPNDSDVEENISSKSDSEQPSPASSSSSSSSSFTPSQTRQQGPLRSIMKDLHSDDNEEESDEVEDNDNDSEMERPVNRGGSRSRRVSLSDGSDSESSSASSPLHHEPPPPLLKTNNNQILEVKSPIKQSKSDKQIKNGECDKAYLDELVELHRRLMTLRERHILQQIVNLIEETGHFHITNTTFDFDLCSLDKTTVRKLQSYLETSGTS
NSD2 HMT inh: NSD2 histone methyltransferase inhibitors, primary screen, biochemical, AlphaScreen, single concentration, set 2; Histone-lysine N-methyltransferase NSD2 (Homo sapiens), O96028; inhibition, % at 12.5 µM; 0.54% of 310,000 active; NSD2 peptide methylation, 120 min; in the data active = inhibition above about 50%
Of the large screens only hits and unclear results are named; the others gave an inactive call; ! = not active in a repeat. Shown are actives, neighbours in structure and some others; about 1.2% of the full set was active somewhere.

C[C@@H]1CCCCO[C@@H](CN(C)C(=O)Cc2ccccc2)[C@@H](C)CN([C@H](C)CO)C(=O)c2cc(NC(=O)CCCN(C)C)ccc2O1	none (no result: FN deposition inh, Glyco luc inh, NSD2 HMT inh)
C[C@@H]1CN([C@@H](C)CO)S(=O)(=O)c2ccc(C#Cc3ccc(F)cc3)cc2O[C@H]1CN(C)C	none (no result: Glyco luc inh, NSD2 HMT inh)
C[C@@H]1CCCCO[C@H](CN(C)C(=O)c2ccccc2)[C@H](C)CN([C@@H](C)CO)C(=O)c2cc(N(C)C)ccc2O1	none (no result: FN deposition inh, Glyco luc inh, NSD2 HMT inh)
CC(c1nnc(SCC(=O)N(C)C2CCS(=O)(=O)C2)n1-c1ccccc1)N(C)C (centres undefined)	MLL AF4-AF9 inh 34
CN1C(=O)c2cc(NC(=O)c3cc(F)cc(F)c3)ccc2OC[C@H]2O[C@@H](CC(=O)O)CC[C@@H]21	none (no result: Glyco luc inh, NSD2 HMT inh)
CCOC(=O)C1(Cc2ccccc2)CCCN(Cc2ccccn2)C1 (centres undefined)	FN deposition inh 31
COc1cccc(NC(=O)Nc2ccc3c(c2)C(=O)N(C)C[C@H](OC)[C@H](C)CN(C)[C@@H](C)CO3)c1	RAD52 anneal inh 93 (no result: Glyco luc inh, NSD2 HMT inh)
O=C1CN(C(=O)COC(=O)c2cccs2)c2ccccc2N1	none
CC(C)(C)c1ccc(OCC(=O)Nc2ccncc2)c(Br)c1	Glyco luc inh 34.0
COc1cc(N=Nc2cccc(S(N)(=O)=O)c2)c2ccccc2c1N	Glyco luc inh 116
COc1ccc(NC(=O)Nc2ccc3c(c2)C(=O)N([C@@H](C)CO)C[C@@H](C)[C@H](CN(C)Cc2ccccc2)OCCCC[C@H](C)O3)cc1	RAD52 anneal inh 52 (no result: Glyco luc inh, NSD2 HMT inh)
O=C(CCCCCCC(=O)Nc1ccccc1)NO	Glyco luc inh 858 (no result: NSD2 HMT inh)
C[C@@H]1COC(=O)[C@H](Cc2ccc(F)cc2)CC/C=C/C[C@@H](CC(=O)N[C@@H](CO)Cc2ccccc2)C(=O)N1	none (no result: NSD2 HMT inh)
CCOC(=O)c1cc2[nH]c3ccccc3c2[n+](-c2ccc([N+](=O)[O-])cc2)c1N	Glyco luc inh 46 (no result: RAD54 inh, RAD52 anneal inh, MLL AF4-AF9 inh)
O=C(O)CCCC(=O)Nc1cccc([N+](=O)[O-])c1	none (no result: RAD54 inh)
O=S(=O)(c1ccccc1)N1C[C@@H]2N[C@H](C1)C2c1ccc(/C=C/c2ccccc2)cc1 (some centres undefined)	RAD52 anneal inh 87! (no result: Glyco luc inh, RAD54 inh, NSD2 HMT inh)
CO[C@H](CN(C)S(=O)(=O)c1ccc(Cl)cc1)[C@@H](C)CN(C(=O)Nc1ccccc1F)[C@@H](C)CO	none (no result: Glyco luc inh, NSD2 HMT inh)
N#C[C@@H]1[C@H](c2ccc(-c3ccc(F)cc3)cc2)[C@@H](CO)N1c1nc(-c2ccccc2)cs1	RAD52 anneal inh 63 (no result: Glyco luc inh, RAD54 inh, NSD2 HMT inh)
O=C(NC1CCCCC1)N1CC(=O)N2[C@@H](CO)[C@@H](c3ccc(-c4cccnc4)cc3)[C@@H]2C1	RAD52 anneal inh 60.9 (no result: Glyco luc inh, RAD54 inh, NSD2 HMT inh)
CCOc1ccc(NC(=O)CCN2CCN(c3ccccc3)CC2)cc1	none (no result: RAD52 anneal inh, MLL AF4-AF9 inh)
O=C1O[C@@H](c2ccccc2)[C@@H](c2ccccc2)N2[C@@H](c3ccc(O)cc3)[C@]3(C(=O)Nc4ccc(C#CC5(O)CCCCCC5)cc43)[C@@H](C(=O)N3CCCCCCC3)[C@H]12	none (no result: FN deposition inh, Glyco luc inh, NSD2 HMT inh)
O=C(NC1CCCC1)N1CC(=O)N2[C@H](C1)[C@@H](c1ccc(/C=C/c3ccccc3)cc1)[C@@H]2CO	MLL AF4-AF9 inh 25.4 (no result: FN deposition inh, Glyco luc inh, RAD54 inh, NSD2 HMT inh)
C[C@@H]1CN([C@@H](C)CO)C(=O)c2cc(NC(=O)CCC(F)(F)F)ccc2O[C@H]1CN(C)CC1CCCCC1	none (no result: Glyco luc inh, NSD2 HMT inh)
CNC[C@@H]1Oc2c(NC(=O)Nc3ccc(OC)cc3)cccc2C(=O)N([C@@H](C)CO)C[C@H]1C	none (no result: Glyco luc inh, RAD54 inh, RAD52 anneal inh, MLL AF4-AF9 inh, NSD2 HMT inh)
Cc1noc(C)c1NC(=O)Nc1ccc2c(c1)C(=O)N([C@@H](C)CO)C[C@H](C)[C@H](CN(C)S(C)(=O)=O)O2	none (no result: FN deposition inh, Glyco luc inh, NSD2 HMT inh)
Cc1ccc(NC2=C(N3CCOCC3)C(=O)c3ccccc3C2=O)cc1	NSD2 HMT inh 100.5 (no result: FN deposition inh, RAD52 anneal inh, MLL AF4-AF9 inh)
CCS(=O)(=O)c1ncc(Cl)c(C(=O)Nc2ccc(S(=O)(=O)N3CCC(C)CC3)cc2)n1	FN deposition inh 58
CCN(CC)c1ccc2c(-c3ccc(S(=O)(=O)O)cc3S(=O)(=O)[O-])c3ccc(=[N+](CC)CC)cc-3oc2c1	NSD2 HMT inh 61 (no result: FN deposition inh, MLL AF4-AF9 inh)
[O-][n+]1cccc2cccc(O)c21	none
C[C@H](O)C#Cc1cnc2c(c1)C(=O)N([C@H](C)CO)C[C@@H](C)[C@H](CN(C)C(=O)Cc1ccccn1)O2	none (no result: Glyco luc inh, NSD2 HMT inh)
CN(c1ccccc1)c1nc(-n2ccnc2)nc(-n2ccnc2)n1	FN deposition inh 44.3 (no result: RAD52 anneal inh, MLL AF4-AF9 inh, NSD2 HMT inh)
COc1ccccc1CN1C[C@@H](C)[C@H](OC)CN(C)C(=O)c2cc(NC(=O)Nc3ccccc3OC)ccc2OC[C@H]1C	RAD52 anneal inh 52 (no result: Glyco luc inh, NSD2 HMT inh)
CCCN(C)C[C@@H]1Oc2ncc(C#Cc3ccc(OC)cc3)cc2C(=O)N([C@H](C)CO)C[C@@H]1C	none (no result: Glyco luc inh, NSD2 HMT inh)
O=C(C[C@H]1C[C@H]2c3cc(NC(=O)C4CCOCC4)ccc3O[C@H]2[C@H](CO)O1)NCC1CC1	none (no result: Glyco luc inh, NSD2 HMT inh)
COc1cccc(OC)c1C(=O)NNC(=O)c1cccnc1	MLL AF4-AF9 inh 35
C[C@@H]1CN([C@H](C)CO)C(=O)c2cccc(N(C)C)c2O[C@H]1CN(C)C	none (no result: Glyco luc inh, NSD2 HMT inh)
COc1ccc(C#Cc2ccc3c(c2)[C@H]2[C@H](CCN2Cc2ccncc2)[C@@H](CO)N3)cc1	RAD52 anneal inh 63 (no result: Glyco luc inh, RAD54 inh, NSD2 HMT inh)
C[C@@H]1CN([C@@H](C)CO)C(=O)c2cc(NS(=O)(=O)c3ccc(F)cc3)ccc2O[C@@H](C)CCCCO[C@@H]1CN(C)C(=O)Nc1ccc(F)cc1	none (no result: Glyco luc inh, RAD52 anneal inh, MLL AF4-AF9 inh, NSD2 HMT inh)
CO[C@H]1CN(C)C(=O)c2cc(NS(=O)(=O)c3ccc(Cl)cc3)ccc2OC[C@@H](C)NC[C@@H]1C	none (no result: Glyco luc inh, NSD2 HMT inh)
C[C@H]1CN([C@@H](C)CO)S(=O)(=O)c2ccc(C#Cc3ccc(F)cc3)cc2O[C@@H]1CN(C)C(=O)CN(C)C	RAD52 anneal inh 65 (no result: Glyco luc inh, NSD2 HMT inh)
CC(C)NC(=O)N(C)C[C@@H]1Oc2ncc(-c3ccc(C(=O)N(C)C)cc3)cc2C(=O)N([C@H](C)CO)C[C@@H]1C	none (no result: Glyco luc inh, NSD2 HMT inh)
